Measured values from paper PMC3355950 (The Journal of Neuroscience, 2012).

Columns and labels:
Format in all cases: cell-based
[1] = biological target: GluN1/GluN2A G786D (Rattus norvegicus, UniProt P35439+Q00959, G786D); test: Two-electrode voltage-clamp recordings, Xenopus oocytes; conditions: 100 μM glutamate + 3 μM glycine
[2] = biological target: GluN1 F754A co-expressed with GluN2A (Rattus norvegicus, UniProt P35439+Q00959, F754A); test: as above; conditions: 100 μM glutamate + 3 μM glycine
[3] = biological target: GluN1/GluN2A M788A (Rattus norvegicus, UniProt P35439+Q00959, M788A); test: as above; conditions: 100 μM glutamate + 3 μM glycine
[4] = biological target: GluK2 kainate receptors (Rattus norvegicus, UniProt P42260); test: Two-electrode voltage-clamp recordings, Xenopus oocytes; conditions: 10 μM TCN-201
How it was run: (§1)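 Xenopus laevis oocytes (female) were injected with in vitro transcribed cRNA and recorded by two-electrode voltage clamp 3–4 d after injection at 23°C, holding at −40 mV. Voltage and current electrodes held 0.3 and 3.0 M KCl.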

[5] = biological target: GluA1 AMPA receptors (Rattus norvegicus, UniProt P19490); test: as above; conditions: 10 μM TCN-201
How it was run: as §1

[6] = biological target: GluN1/2A-(2D D2) (Rattus norvegicus, UniProt P35439+Q00959, D675E/D715E/F680L/F708Y/G712R/G740R/H674Q/I755V/K668R/K738M/N696S/Q661T/Q703S/R681K/R692K/R711P/R741K/S677Y/S719Q/T663S/T706V/T722A/V718T/Y676Q/Y700D/Y754K); test: Two-electrode voltage-clamp recordings, Xenopus oocytes; conditions: 100 μM glutamate plus 30 μM glycine
[7] = biological target: GluN1/GluN2A T793R (Rattus norvegicus, UniProt P35439+Q00959, T793R); test: as above; conditions: 100 μM glutamate + 3 μM glycine
[8] = biological target: GluN1/GluN2A L779A (Rattus norvegicus, UniProt P35439+Q00959, L779A); test: as above; conditions: 100 μM glutamate + 3 μM glycine
[9] = biological target: GluN1/GluN2A P527A (Rattus norvegicus, UniProt P35439+Q00959, P527A); test: as above; conditions: 100 μM glutamate + 3 μM glycine
[10] = biological target: T1, GluN1/GluN2A (Rattus norvegicus, UniProt P35439+Q00959); test: as above; conditions: for Schild slope / pA2 (Schild plot): 100 μM glutamate
[11] = biological target: GluN1/GluN2B (Rattus norvegicus, UniProt P35439+Q00960); test: as above; conditions: 100 μM glutamate + 3 μM glycine; N.E. = no effect at 10 μM TCN-201
[12] = biological target: T1, GluN1/GluN2A; test: Whole-cell voltage-clamp recordings, HEK293 cells, rapid solution exchange; conditions: for % fast / τfast / τslow: brief application (10 ms) of 1000 μM glycine
How it was run: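 HEK293 cells were plated on poly-D-lysine coverslips about 48 h ahead and calcium-phosphate cotransfected with GluN1, GluN2A and GFP (1:1:1). 200 μM D,L-APV and 200 μM 7-chlorokynurenic acid were added after transfection. Whole-cell recording was done about 24 h later at −60 mV and 23°C on lifted cells with piezo-driven theta-glass exchange.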

[13] = biological target: GluN1-1b/GluN2A receptors (Rattus norvegicus, UniProt P35439+Q00959); test: Two-electrode voltage-clamp recordings, Xenopus oocytes; conditions: 3 μM TCN-201, 30 μM glycine; contains exon 5
How it was run: as §1

[14] = biological target: GluN1/2D-(2A S2) (Rattus norvegicus, UniProt P35439+Q62645, A747T/D725Y/D811G/E700D/E740D/H791Q/I813M/K706R/K717R/K766R/K779Y/L705F/L808V/M763K/M815E/P736R/P799Q/Q699H/Q701Y/Q744S/R693K/R737G/R765G/R795P/R818T/S688T/S721N/S728Q/S822T/T686Q/T743V/T783S/V731T/V780I/Y702S/Y733F); test: Two-electrode voltage-clamp recordings, Xenopus oocytes; conditions: 100 μM glutamate + 3 μM glycine
How it was run: (§2)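 cRNA from linearized constructs injected into female Xenopus laevis oocytes. Two-electrode voltage clamp done 3–4 d later at 23°C, holding at −40 mV, in 90 NaCl, 1 KCl, 10 HEPES, 0.5 BaCl₂, 0.01 EDTA (mM), pH 7.4. […] Max inhibition is (control − residual at saturating compound)/control.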

[15] = biological target: GluN1/GluN2C (Rattus norvegicus, UniProt P35439+Q00961); test: as above; conditions: 100 μM glutamate + 3 μM glycine; N.E. = no effect at 10 μM TCN-201
How it was run: as §2

[16] = biological target: GluN1/GluN2A E790M (Rattus norvegicus, UniProt P35439+Q00959, E790M); test: Two-electrode voltage-clamp recordings, Xenopus oocytes; conditions: 100 μM glutamate + 3 μM glycine
[17] = biological target: GluN1/GluN2A V783F (Rattus norvegicus, UniProt P35439+Q00959, V783F); test: as above; conditions: 100 μM glutamate + 3 μM glycine
[18] = 100 μM glutamate + 1 μM glycine
[19] = 100 μM glutamate + 30 μM glycine
[20] = 50 μM glutamate, antagonist 0.1 μM
[21] = 50 μM glutamate, antagonist 0.3 μM
[22] = 50 μM glutamate, antagonist 1 μM

GluN1/GluN2B, sequence (Q00960 27-1482, other chains not shown): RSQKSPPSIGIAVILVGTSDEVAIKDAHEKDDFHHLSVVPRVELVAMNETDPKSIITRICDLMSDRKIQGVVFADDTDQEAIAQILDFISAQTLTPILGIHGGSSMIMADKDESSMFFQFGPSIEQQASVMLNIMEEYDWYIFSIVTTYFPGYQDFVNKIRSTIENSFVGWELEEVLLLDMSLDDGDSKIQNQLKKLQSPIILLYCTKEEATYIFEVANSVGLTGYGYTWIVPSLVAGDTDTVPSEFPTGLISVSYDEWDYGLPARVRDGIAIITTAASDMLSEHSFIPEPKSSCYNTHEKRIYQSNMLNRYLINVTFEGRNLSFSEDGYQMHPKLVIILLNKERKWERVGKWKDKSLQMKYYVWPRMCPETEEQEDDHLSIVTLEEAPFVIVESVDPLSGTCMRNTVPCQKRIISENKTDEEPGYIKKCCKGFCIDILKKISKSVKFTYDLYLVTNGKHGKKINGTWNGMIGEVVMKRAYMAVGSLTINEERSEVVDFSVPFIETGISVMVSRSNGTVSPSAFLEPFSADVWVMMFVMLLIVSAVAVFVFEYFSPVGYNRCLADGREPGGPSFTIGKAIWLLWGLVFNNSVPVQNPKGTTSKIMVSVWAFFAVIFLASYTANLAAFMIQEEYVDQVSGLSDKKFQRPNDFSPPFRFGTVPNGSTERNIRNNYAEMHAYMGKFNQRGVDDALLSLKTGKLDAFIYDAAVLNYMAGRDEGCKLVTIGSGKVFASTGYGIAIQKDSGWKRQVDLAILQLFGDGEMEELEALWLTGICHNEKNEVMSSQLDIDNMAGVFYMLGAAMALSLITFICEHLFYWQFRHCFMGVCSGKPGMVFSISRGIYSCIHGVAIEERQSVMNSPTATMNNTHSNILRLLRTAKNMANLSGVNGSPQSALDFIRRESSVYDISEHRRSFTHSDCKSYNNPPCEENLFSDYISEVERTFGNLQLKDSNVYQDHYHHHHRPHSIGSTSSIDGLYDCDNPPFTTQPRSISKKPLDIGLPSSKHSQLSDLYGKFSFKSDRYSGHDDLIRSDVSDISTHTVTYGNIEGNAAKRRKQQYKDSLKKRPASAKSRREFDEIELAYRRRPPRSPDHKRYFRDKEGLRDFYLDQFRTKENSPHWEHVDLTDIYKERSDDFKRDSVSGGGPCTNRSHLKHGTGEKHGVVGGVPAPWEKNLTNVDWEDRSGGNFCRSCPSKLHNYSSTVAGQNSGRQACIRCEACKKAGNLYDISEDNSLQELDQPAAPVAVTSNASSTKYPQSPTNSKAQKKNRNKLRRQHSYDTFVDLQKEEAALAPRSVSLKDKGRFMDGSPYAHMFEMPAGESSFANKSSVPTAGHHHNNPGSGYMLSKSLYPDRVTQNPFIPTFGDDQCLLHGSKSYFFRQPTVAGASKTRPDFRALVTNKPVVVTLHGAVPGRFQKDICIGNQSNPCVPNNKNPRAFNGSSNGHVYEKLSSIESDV
GluN1/GluN2C, sequence (Q00961 20-1237, other chains not shown): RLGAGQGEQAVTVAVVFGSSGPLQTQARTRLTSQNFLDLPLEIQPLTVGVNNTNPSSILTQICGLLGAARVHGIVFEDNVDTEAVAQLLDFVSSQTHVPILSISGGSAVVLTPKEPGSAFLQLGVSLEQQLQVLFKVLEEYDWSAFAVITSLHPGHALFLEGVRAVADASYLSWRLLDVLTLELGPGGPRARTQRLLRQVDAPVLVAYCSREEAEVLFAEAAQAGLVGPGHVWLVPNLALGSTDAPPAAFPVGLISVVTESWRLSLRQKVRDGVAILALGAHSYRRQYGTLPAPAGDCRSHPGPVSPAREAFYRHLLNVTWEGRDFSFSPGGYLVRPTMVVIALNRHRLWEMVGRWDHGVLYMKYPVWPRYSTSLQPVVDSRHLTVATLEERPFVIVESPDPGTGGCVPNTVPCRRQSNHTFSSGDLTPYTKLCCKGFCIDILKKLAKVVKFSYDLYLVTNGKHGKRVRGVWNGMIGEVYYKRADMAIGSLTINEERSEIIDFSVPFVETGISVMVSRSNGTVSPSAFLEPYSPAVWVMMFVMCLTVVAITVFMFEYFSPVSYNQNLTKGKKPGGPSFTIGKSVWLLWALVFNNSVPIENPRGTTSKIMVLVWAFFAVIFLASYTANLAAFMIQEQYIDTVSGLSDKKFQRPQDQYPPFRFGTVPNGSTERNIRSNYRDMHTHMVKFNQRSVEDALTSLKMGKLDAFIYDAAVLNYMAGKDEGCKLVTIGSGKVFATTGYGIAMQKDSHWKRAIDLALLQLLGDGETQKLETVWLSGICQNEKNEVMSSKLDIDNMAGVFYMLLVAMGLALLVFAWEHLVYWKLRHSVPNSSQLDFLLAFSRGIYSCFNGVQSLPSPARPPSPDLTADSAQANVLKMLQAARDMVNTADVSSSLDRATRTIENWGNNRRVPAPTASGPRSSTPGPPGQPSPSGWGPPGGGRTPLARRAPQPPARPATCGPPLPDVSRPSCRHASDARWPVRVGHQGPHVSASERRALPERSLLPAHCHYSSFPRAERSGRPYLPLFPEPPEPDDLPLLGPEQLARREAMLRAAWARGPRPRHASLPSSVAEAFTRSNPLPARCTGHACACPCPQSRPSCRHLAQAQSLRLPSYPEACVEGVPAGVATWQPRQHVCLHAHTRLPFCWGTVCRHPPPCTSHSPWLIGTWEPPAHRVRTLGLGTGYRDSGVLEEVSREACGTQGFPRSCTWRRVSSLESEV
GluK2 kainate receptors, sequence (P42260 32-908): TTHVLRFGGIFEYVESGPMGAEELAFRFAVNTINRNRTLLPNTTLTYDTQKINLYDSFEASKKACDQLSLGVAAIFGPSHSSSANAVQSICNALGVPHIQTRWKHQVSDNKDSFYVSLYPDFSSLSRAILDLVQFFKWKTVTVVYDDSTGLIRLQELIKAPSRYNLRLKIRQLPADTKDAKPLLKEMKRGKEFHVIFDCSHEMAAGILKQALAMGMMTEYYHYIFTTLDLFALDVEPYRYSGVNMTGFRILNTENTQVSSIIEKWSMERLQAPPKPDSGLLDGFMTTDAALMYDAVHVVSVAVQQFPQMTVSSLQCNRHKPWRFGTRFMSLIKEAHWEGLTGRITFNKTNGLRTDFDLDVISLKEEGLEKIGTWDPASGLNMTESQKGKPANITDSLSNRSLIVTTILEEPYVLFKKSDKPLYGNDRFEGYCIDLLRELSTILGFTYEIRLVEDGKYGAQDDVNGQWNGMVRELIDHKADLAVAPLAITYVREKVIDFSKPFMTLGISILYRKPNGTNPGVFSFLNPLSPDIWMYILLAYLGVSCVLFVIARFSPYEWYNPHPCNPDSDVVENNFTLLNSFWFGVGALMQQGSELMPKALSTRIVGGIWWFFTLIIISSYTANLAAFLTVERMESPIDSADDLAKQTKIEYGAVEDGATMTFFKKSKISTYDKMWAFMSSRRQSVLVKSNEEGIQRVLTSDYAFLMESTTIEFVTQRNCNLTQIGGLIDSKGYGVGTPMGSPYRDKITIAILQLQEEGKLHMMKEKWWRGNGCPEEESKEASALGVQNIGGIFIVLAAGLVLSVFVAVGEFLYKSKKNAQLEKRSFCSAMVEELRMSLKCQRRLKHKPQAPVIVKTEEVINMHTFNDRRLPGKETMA
GluA1 AMPA receptors, sequence (P19490 19-907): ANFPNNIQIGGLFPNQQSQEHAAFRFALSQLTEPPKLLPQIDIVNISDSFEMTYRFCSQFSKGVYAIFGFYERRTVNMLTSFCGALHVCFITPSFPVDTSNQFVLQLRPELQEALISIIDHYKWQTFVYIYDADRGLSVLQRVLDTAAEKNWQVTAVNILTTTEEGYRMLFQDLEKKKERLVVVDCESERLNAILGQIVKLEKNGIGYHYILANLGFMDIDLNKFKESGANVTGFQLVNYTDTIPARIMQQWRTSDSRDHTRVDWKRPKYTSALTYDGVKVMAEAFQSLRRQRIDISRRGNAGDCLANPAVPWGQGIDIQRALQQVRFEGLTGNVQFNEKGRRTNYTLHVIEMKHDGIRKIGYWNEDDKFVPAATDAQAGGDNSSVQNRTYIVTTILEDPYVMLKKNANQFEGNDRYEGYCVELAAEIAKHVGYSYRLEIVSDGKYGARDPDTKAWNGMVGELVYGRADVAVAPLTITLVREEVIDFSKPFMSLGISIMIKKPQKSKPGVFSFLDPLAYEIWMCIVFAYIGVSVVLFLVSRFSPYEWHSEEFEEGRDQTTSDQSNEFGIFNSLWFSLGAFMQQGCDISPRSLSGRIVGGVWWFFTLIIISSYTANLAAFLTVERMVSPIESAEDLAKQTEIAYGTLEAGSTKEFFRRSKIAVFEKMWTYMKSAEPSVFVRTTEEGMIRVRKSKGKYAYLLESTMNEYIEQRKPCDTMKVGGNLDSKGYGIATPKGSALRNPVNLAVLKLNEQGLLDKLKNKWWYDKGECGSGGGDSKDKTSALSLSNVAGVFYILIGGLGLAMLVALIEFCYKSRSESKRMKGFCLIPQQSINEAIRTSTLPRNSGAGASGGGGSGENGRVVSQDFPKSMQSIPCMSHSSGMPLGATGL

TCN-201 activity Max. % inhibition [1]: 82 ± 3%
TCN-201 activity nH [1]: 1.7
TCN-201 activity Max. % inhibition [2]: 98 ± 1%
TCN-201 activity nH [2]: 1.4
TCN-201 activity Max. % inhibition [3]: 90 ± 3%
TCN-201 activity nH [3]: 1.4
Effect on responses activated by 100 μM glutamate [4]: did not affect responses
Effect on responses activated by 100 μM glutamate [5]: did not affect responses
Inhibition by 3 μM TCN-201 [6]: some TCN-201 activity was retained
TCN-201 activity Max. % inhibition [7]: 94 ± 2%
TCN-201 activity nH [7]: 2.2
TCN-201 activity Max. % inhibition [8]: 88 ± 5%
TCN-201 activity nH [8]: 1.3
TCN-201 activity Max. % inhibition [9]: 91 ± 3%
TCN-201 activity nH [9]: 1.4
TCN-201 activity Max. % inhibition [10, 18]: 100 ± 1%
TCN-201 activity nH [10, 18]: 1.2
TCN-201 activity nH ([10]; 100 μM glutamate + 3 μM glycine): 1.5
TCN-201 activity Max. % inhibition [10, 19]: 73 ± 2%
TCN-201 activity nH [10, 19]: 2.2
Schild slope ([10]; agonist D-cycloserine): 0.90
pA2 (Schild plot) ([10]; agonist D-cycloserine): 7.39
Schild slope ([10]; agonist D-serine): 0.79
pA2 (Schild plot) ([10]; agonist D-serine): 7.39
Schild slope ([10]; agonist glycine): 0.87
allosteric constant α ([10]; global nonlinear regression of glycine concentration-response data): 0.0025
Maximal increase in glycine EC50 (1/α) ([10]; implied by α = 0.0025): 400 fold
TCN-201 activity IC50 [11]: did not inhibit and N.E.
τinhibition ([12]; 3 μM TCN-201 in the presence of both glutamate (50 μM) and glycine (10 μM)): 3.4 ± 0.2 s
τinhibition (time constant for TCN-201 binding) ([12]; 3 μM TCN-201 pre-incubated in the absence of any agonists): 3.5 ± 0.3 s
τinhibition ([12]; 3 μM TCN-201 pre-incubated with glutamate alone (50 μM)): 1.1 ± 0.1 s
TCN-201 binding / τinhibition ([12]; 3 μM TCN-201 pre-incubated with glycine alone (10 μM)): Minimal binding
τweighted for glycine deactivation ([12]; brief (10 ms) 1 mM glycine, 50 μM glutamate, 1 μM TCN-201): 27 ± 2 ms
% fast [12, 20]: 74 ± 2%
τfast [12, 20]: 20 ± 1 ms
τslow [12, 20]: 131 ± 7 ms
% fast [12, 21]: 82 ± 1%
τfast [12, 21]: 18 ± 1 ms
τslow [12, 21]: 123 ± 11 ms
% fast [12, 22]: 89 ± 2%
τfast [12, 22]: 16 ± 2 ms
τslow [12, 22]: 116 ± 19 ms
τweighted for glycine deactivation vs absence of TCN-201 ([12]; long (5 seconds) 1 mM glycine, 50 μM glutamate): no significant difference
deactivation time constant, mono-exponential fit (τslow) ([12]; long application (5 seconds) of 1000 μM glycine, 50 μM glutamate, antagonist 0.3 μM): 124 ± 12 ms
Response, % of control [13]: 49 ± 2 % of control
TCN-201 activity Max. % inhibition [14]: 91 ± 4%
TCN-201 activity nH [14]: 2.1
TCN-201 activity IC50 [15]: did not inhibit and N.E.
TCN-201 activity Max. % inhibition [16]: 90 ± 3%
TCN-201 activity nH [16]: 1.4
TCN-201 activity Max. % inhibition [17]: 80 ± 2%
TCN-201 activity nH [17]: 1.8
Structure (SMILES): O=C(NNC(=O)c1ccc(CNS(=O)(=O)c2ccc(F)c(Cl)c2)cc1)c1ccccc1 [TCN-201, 3-chloro-4-fluoro-N-[(4-[(2-(phenylcarbonyl)hydrazino)carbonyl]phenyl)methyl]-benzenesulfonamide]
